Shown are actives, neighbours in structure and some others; about 2.3% of the full set was active somewhere.
PLCg1 inh = inhibitors of human phospholipase C gamma1 | P19174 | 0.84% of 370,000 active | inhibition, % at 12.2 µM | purified PLC-gamma1, fluorogenic substrate, fluorescence
ADAM10 inh = ADAM10 inhibition, QFRET primary screen. inhibition, % at 7 µM. recombinant ADAM10, EDANS/DABCYL FRET peptide cleavage, 3 h. 0.62% of 370,000 active;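 active = inhibition above a per-campaign cutoff equal to the mean of compounds falling between control-based bounds plus 3 SD, cut at about 20% in these data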;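 note: 0% = DMSO wells while the 100% control is not disclosed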
PLCb3 inh = inhibitors of human phospholipase C beta3 | Purified PLC-beta3, fluorogenic substrate, fluorescence | inhibition, % at 12.2 µM | Q01970 | 0.18% of 370,000 active | AID 720704; in the data active = inhibition above about 11%;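 note: 0% = median of compound wells on plate and 100% = full blocker control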
ADAM17 inh = inhibits human ADAM17; P78536; 0.83% of 370,000 active; recombinant ADAM17, EDANS/DABCYL FRET peptide cleavage; inhibition, % at 6.95 µM;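 active = inhibition above the mean of compounds lying between control limits plus 3 SD, set per campaign, cut at about 8.5% in these data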;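 note: 0% = DMSO-only wells as the low control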
TbMetRS inhib = Trypanosoma brucei MetRS inhibition | purified T. brucei MetRS, ATP depletion, Kinase-Glo luminescence | inhibition, % at 11.9 µM | 0.4% of 360,000 active | AID 624268;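 active = inhibition above a per-plate cutoff of the control wells' mean inhibition plus 3 SD, cut at about 5.5% in these data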;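 note: 0% = DMSO wells median and 100% = median of wells with control inhibitor compound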
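assay system = parasite MetRS enzyme | timing = 15 min preincubation, 2 h reaction, all 25 °C | evaluation = percent inhibition relative to median high and low control wells | medium = HEPES buffer containing pyrophosphatase, BSA, spermine, DTT | compound = single dose, 11.9 µM final nominal, 0.9% final DMSO | detection = Kinase-Glo luminescence, ATP depletion format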
PLCgamma1 ctr = inhibits human PLC-gamma1 in PLC-beta3 counter-screen; purified PLC-gamma1, fluorogenic substrate, fluorescence; AID 743258; shares compounds with PLCg1 inh; 3.1% of 3,300 active; inhibition, % at 12.3 µM
PLCb3 confirm = human PLC-beta3 inhibition, confirmation | inhibition, % at 12.3 µM | shares compounds with PLCg1 inh | purified PLC-beta3, fluorogenic substrate fluorescence | 1% of 3,300 active; in the data active = inhibition above about 11%
Starred values were filed as active, the others as inactive. Cut-off read from the data, not from the text of the source, unless noted: active = inhibition above about 9.5%; inactive = the rest.

COCC(=O)Nc1cc([N+](=O)[O-])ccc1OC was read as PLCg1 inh 13.1*, ADAM10 inh 1.5, PLCb3 inh 4.7, ADAM17 inh -3.5, TbMetRS inhib -0.6, PLCgamma1 ctr -3.3 and PLCb3 confirm 0.3.
`c1ccc2[nH]c(CN3CCOCC3)nc2c1` gave PLCg1 inh 0.2, ADAM10 inh 1.6, PLCb3 inh 0.6, ADAM17 inh -2.0 and TbMetRS inhib -1.1.
`Cc1ccc2nc(CCCc3nc4ccc(C)cc4[nH]3)[nH]c2c1` gave PLCg1 inh -2.7, ADAM10 inh 2.7, PLCb3 inh -3.4, ADAM17 inh -4.0 and TbMetRS inhib 0.9.
For CC(=O)c1cccc(N(C(=O)CNC(=O)c2ccco2)C(C(=O)NCc2ccco2)c2ccccc2)c1 (stereo unspecified) the results were PLCg1 inh 0.1, ADAM10 inh 3.8, PLCb3 inh -0.9, ADAM17 inh 0.1 and TbMetRS inhib -0.6.
`CCOC(=O)c1oc2ccccc2c1COC(=O)C(C)NC(=O)c1ccco1` (stereo unspecified) gave PLCg1 inh 10.5*, ADAM10 inh -6.6, PLCb3 inh 1.5, ADAM17 inh 7.2, TbMetRS inhib 0.7, PLCgamma1 ctr 2.2 and PLCb3 confirm 5.3.
CCCCN(CCCC)C(=S)N/N=C/c1c(C)[nH]n(-c2ccccc2)c1=O was read as PLCg1 inh 9.9*, ADAM10 inh -4.6, PLCb3 inh 4.8, ADAM17 inh 2.5, TbMetRS inhib -0.6, PLCgamma1 ctr -9.5 and PLCb3 confirm -21.3.
`O=C1NC(=S)S/C1=C\c1cc(Cl)ccc1Cl` gave PLCg1 inh 10.8*, ADAM10 inh 10.9, PLCb3 inh 2.8, ADAM17 inh 4.5, TbMetRS inhib 0.0, PLCgamma1 ctr -4.2 and PLCb3 confirm -5.8.
For O=C(c1ccc(Cl)cc1[N+](=O)[O-])N1CCN(c2ccccn2)CC1 the results were PLCg1 inh 8.2, ADAM10 inh 4.9, PLCb3 inh 11.9*, ADAM17 inh 5.1, TbMetRS inhib -0.4, PLCgamma1 ctr 1.5 and PLCb3 confirm 0.0.
COc1ccc(/C=N/NC(=O)c2ccn[nH]2)cc1CSc1ccccn1 was read as PLCg1 inh 1.1, ADAM10 inh 5.5, PLCb3 inh -5.7, ADAM17 inh -2.2 and TbMetRS inhib -0.3.
O=C(CSc1nnc(-c2ccncc2)o1)Nc1nncs1 was read as PLCg1 inh -6.8, ADAM10 inh 2.1, PLCb3 inh -13.3, ADAM17 inh -2.3 and TbMetRS inhib -0.5.
`O=C(Cn1nc(CNc2ccc(Br)cc2)[n+]2c1CCCCC2)c1ccc([N+](=O)[O-])cc1` gave PLCg1 inh 9.8*, ADAM10 inh 8.2, PLCb3 inh 2.6, ADAM17 inh -1.8, TbMetRS inhib -1.1, PLCgamma1 ctr 1.1 and PLCb3 confirm 3.4.
Screening COc1ccc([C@H]2N[C@]3(CCCN(Cc4ccc(Cl)cc4)C3=O)[C@H]3C(=O)N(Cc4ccccc4)C(=O)[C@@H]23)cc1 returned PLCg1 inh 1.1, ADAM10 inh 11.2, PLCb3 inh 5.5, ADAM17 inh 4.0 and TbMetRS inhib -0.9.
Screening O=S1(=O)CC(c2ccccc2)=NN=C(c2ccccc2)C1 returned PLCg1 inh 9.5, ADAM10 inh 2.6, PLCb3 inh 10.8*, ADAM17 inh 6.7, TbMetRS inhib -0.1, PLCgamma1 ctr -1.4 and PLCb3 confirm -4.3.
CCc1ccccc1NC(=O)CN1CCN(C(=O)CCC(=O)N2CCC(c3ccccc3)=N2)CC1 was read as PLCg1 inh 13.4*, ADAM10 inh 4.7, PLCb3 inh -0.6, ADAM17 inh 7.4, TbMetRS inhib -0.4, PLCgamma1 ctr -2.9 and PLCb3 confirm -3.5.
`CCc1nc2ccc(C(=O)N3CCCCC3)cn2c1N(C)CCCc1ccccc1` gave PLCg1 inh -4.8, ADAM10 inh -12.1, PLCb3 inh -9.8, ADAM17 inh -1.8 and TbMetRS inhib -0.2.
`NS(=O)(=O)c1cccc(NC(=O)COC(=O)C2CCN(S(=O)(=O)c3cccs3)CC2)c1` gave PLCg1 inh 9.7*, ADAM10 inh 4.2, PLCb3 inh -8.5, ADAM17 inh -4.0, TbMetRS inhib -0.4, PLCgamma1 ctr -0.1 and PLCb3 confirm -4.2.
For O=C(Oc1ccc(/C=N/NC(=O)c2ccco2)cc1)c1ccccc1 the results were PLCg1 inh 10.2*, ADAM10 inh 6.7, PLCb3 inh 3.4, ADAM17 inh -1.5, TbMetRS inhib 0.7, PLCgamma1 ctr 2.4 and PLCb3 confirm 8.2.
Screening Cc1ccc(C)c(NC(=O)CCC(=O)N/N=C/c2cccnc2)c1 returned PLCg1 inh 1.9, ADAM10 inh 7.8, PLCb3 inh 1.1, ADAM17 inh 3.3 and TbMetRS inhib -0.6.
For Cc1ccc(NC(=O)C2C3CC4OC(=O)C2C4C3)cc1Cl (stereo unspecified) the results were PLCg1 inh 9.6*, ADAM10 inh -1.8, PLCb3 inh 4.6, ADAM17 inh 2.5, TbMetRS inhib -0.4, PLCgamma1 ctr -6.3 and PLCb3 confirm -6.2.
For COc1ccc(NC(=O)CN(C)C2CCCCC2)c([N+](=O)[O-])c1 the results were PLCg1 inh 12.0*, ADAM10 inh -14.0, PLCb3 inh -1.2, ADAM17 inh -5.1, TbMetRS inhib -0.3, PLCgamma1 ctr 2.3 and PLCb3 confirm 2.6.
For CCCCCCCCN1C(=O)N2Cc3ccc(C)cc3C2CS1(=O)=O (stereo unspecified) the results were PLCg1 inh 1.9, ADAM10 inh -1.4, PLCb3 inh 3.6 and ADAM17 inh 1.5.
`CC(C)C[C@H](NC(=O)c1ccc(OC2CCN(C(=O)C3CC3)CC2)cc1)C(N)=O` gave PLCg1 inh 9.7*, ADAM10 inh -0.8, PLCb3 inh -3.9, ADAM17 inh -9.4, TbMetRS inhib -0.5, PLCgamma1 ctr -2.1 and PLCb3 confirm -4.7.
For O=C1[C@@H]2[C@H](C(=O)N1C[C@@H](COCc1ccccc1)Oc1cccc3c1S(=O)(=O)N(CCc1ccc(F)cc1)C[C@H](COCc1ccccc1)O3)[C@@H]1C=C[C@H]2C1 the results were PLCg1 inh 1.2, ADAM10 inh -2.9, PLCb3 inh -3.8 and ADAM17 inh 0.3.
`CCOC(=O)c1c(C)oc2ccc(OCC(N)=O)cc12` gave PLCg1 inh 14.9*, ADAM10 inh 3.5, PLCb3 inh 11.2*, ADAM17 inh 3.4, TbMetRS inhib -1.1, PLCgamma1 ctr -3.5 and PLCb3 confirm -2.8.
`COc1ccc([N+](=O)[O-])cc1NC(=O)c1cn(-c2ccc(C)c(C)c2)c(=O)c2ccccc12` gave PLCg1 inh 11.3*, ADAM10 inh 1.6, PLCb3 inh 6.0, ADAM17 inh 4.1, TbMetRS inhib 0.5, PLCgamma1 ctr -4.3 and PLCb3 confirm -2.4.
Screening CCNC(=O)Nc1ccc2c(c1)C(=O)N(C)[C@H]1CC[C@H](CC(=O)N[C@H](C)c3ccccc3)O[C@@H]1CO2 returned PLCg1 inh 9.5*, ADAM10 inh 15.5, PLCb3 inh 6.9, ADAM17 inh -6.9, PLCgamma1 ctr 11.3* and PLCb3 confirm 11.7*.
